Laboratory results as given in ChEMBL document CHEMBL1154632, “Synthesis and antimicrobial activity of 7-(2-substituted phenylthiazolidinyl)-benzopyran-2-one derivatives” (2010).
Active and inactive are the calls of the source. No cut-off for these calls is given here.

How the values were obtained:
[1] = tested on: Penicillium roqueforti; test: Antifungal activity against Penicillium roqueforti NCIM 712 at 100 ug/ml by agar cup plate method; format: functional; details: for zone of inhibition at 100 µg/mL: read-out: IZ
Summary of the method: (§1)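 Agar cup plate assay. Strains were obtained from NCL Pune, India, and test compounds were dissolved in DMF. Values are reported as mean (SEM).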

[2] = tested on: Staphylococcus aureus; test: Antibacterial activity against Staphylococcus aureus NCIM 2602 at 100 ug/ml by agar cup plate method; details: read-out: IZ
[3] = tested on: Escherichia coli; test: Antibacterial activity against Escherichia coli NCIM 2666 at 100 ug/ml by agar cup plate method; format: functional; details: for zone of inhibition at 100 µg/mL: read-out: IZ; summary of the method: as §1
[4] = tested on: Aspergillus niger; test: Antifungal activity against Aspergillus niger NCIM 813 at 100 ug/ml by agar cup plate method; format: functional; details: for zone of inhibition at 100 µg/mL: read-out: IZ; summary of the method: as §1
[5] = tested on: Bacillus subtilis; test: Antibacterial activity against Bacillus subtilis NCIM 2613 at 100 ug/ml by agar cup plate method; details: read-out: IZ
[6] = tested on: Delftia acidovorans; test: Antibacterial activity against Pseudomonas desmolytica NCIM 2028 at 100 ug/ml by agar cup plate method; format: functional; details: for zone of inhibition at 100 µg/mL: read-out: IZ; summary of the method: as §1
[7] = tested on: Aspergillus niger; test: Antifungal activity against Aspergillus niger NCIM 813 at 50 ug/ml by agar cup plate method; format: functional; details: read-out: IZ; summary of the method: as §1
[8] = tested on: Penicillium roqueforti; test: Antifungal activity against Penicillium roqueforti NCIM 712 at 50 ug/ml by agar cup plate method; format: functional; details: read-out: IZ; summary of the method: as §1
[9] = tested on: Staphylococcus aureus; test: microbe, parasite or virus in culture; details: Bacillus subtilis, NCIM 2613, read-out: IZ
[10] = tested on: Bacillus subtilis; test: microbe, parasite or virus in culture; details: Staphylococcus aureus, NCIM 2602, read-out: IZ
[11] = tested on: Delftia acidovorans; test: Antibacterial activity against Pseudomonas desmolytica NCIM 2028 at 50 ug/ml by agar cup plate method; format: functional; details: read-out: IZ; summary of the method: as §1
[12] = tested on: Escherichia coli; test: microbe, parasite or virus in culture; details: NCIM 2666, read-out: IZ

Row | SMILES | zone of inhibition at 100 µg/mL [2] | zone of inhibition at 100 µg/mL [3] | zone of inhibition at 100 µg/mL [5] | zone of inhibition at 100 µg/mL [6] | zone of inhibition at 100 µg/mL [1] | zone of inhibition at 100 µg/mL [4] | other results
1 | Cc1cc(=O)oc2cc(N3C(=O)CSC3c3ccc(N(C)C)cc3)ccc12 (centres undefined) | 5 mm | 10 mm | 13 mm | 7 mm | – | – | inhibition zone (IZ) [1]: inactive; inhibition zone (IZ) [4]: inactive
2 | Cc1cc(=O)oc2cc(/N=C/c3ccc(N(C)C)cc3)ccc12 | 6 mm | 8 mm | 14 mm | 8 mm | – | – | inhibition zone (IZ) [1]: inactive; inhibition zone (IZ) [4]: inactive
3 | COc1cccc(/C=N/c2ccc3c(C)cc(=O)oc3c2)c1 | 9 mm | 11 mm | 13 mm | 8 mm | 13 mm | 11 mm | –
4 | COc1cccc(C2SCC(=O)N2c2ccc3c(C)cc(=O)oc3c2)c1 (centres undefined) | 10 mm | 12 mm | 17 mm | 9 mm | 20 mm | 13 mm | –
5 | COc1ccc(/C=N/c2ccc3c(C)cc(=O)oc3c2)cc1 | 13 mm | 7 mm | 21 mm | – | 14 mm | 9 mm | inhibition zone (IZ) [6]: inactive
6 | Cc1cc(=O)oc2cc(N3C(=O)CSC3c3ccc(F)cc3)ccc12 (centres undefined) | 20 mm | 18 mm | 28 mm | 13 mm | 19 mm | 13 mm | –
7 | Cc1cc(=O)oc2cc(/N=C/c3ccc(O)cc3)ccc12 | 4 mm | – | 10 mm | – | 8 mm | 6 mm | inhibition zone (IZ) [3]: inactive; inhibition zone (IZ) [6]: inactive
8 | Cc1cc(=O)oc2cc(/N=C/c3ccc(F)cc3)ccc12 | 16 mm | 14 mm | 17 mm | 12 mm | 5 mm | – | inhibition zone (IZ) [4]: inactive
9 | Cc1cc(=O)oc2cc(/N=C/c3ccc(Cl)cc3Cl)ccc12 | 5 mm | 14 mm | 12 mm | 13 mm | 9 mm | 7 mm | –
10 | Cc1cc(=O)oc2cc(N3C(=O)CSC3c3ccccc3O)ccc12 (centres undefined) | 4 mm | – | 8 mm | – | 11 mm | 7 mm | inhibition zone (IZ) [3]: inactive; inhibition zone (IZ) [6]: inactive
11 | Cc1cc(=O)oc2cc(/N=C/c3ccccc3)ccc12 | 11 mm | 13 mm | 10 mm | 10 mm | 11 mm | 9 mm | –
12 | Cc1cc(=O)oc2cc(N3C(=O)CSC3c3ccc(Cl)cc3Cl)ccc12 (centres undefined) | 7 mm | 15 mm | 10 mm | 11 mm | 8 mm | 6 mm | –
13 | Cc1cc(=O)oc2cc(N3C(=O)CSC3c3cccc([N+](=O)[O-])c3)ccc12 (centres undefined) | 19 mm | 10 mm | 27 mm | 9 mm | 3 mm | – | inhibition zone (IZ) [4]: inactive
14 | Cc1cc(=O)oc2cc(/N=C/c3ccco3)ccc12 | – | 12 mm | – | 7 mm | 6 mm | – | inhibition zone (IZ) [4]: inactive
15 | Cc1ccc(/C=N/c2ccc3c(C)cc(=O)oc3c2)cc1 | 7 mm | 10 mm | 9 mm | 11 mm | 7 mm | 3 mm | –
16 | Cc1ccc(C2SCC(=O)N2c2ccc3c(C)cc(=O)oc3c2)cc1 (centres undefined) | 6 mm | 20 mm | 8 mm | 15 mm | 6 mm | 3 mm | –
17 | Cc1cc(=O)oc2cc(/N=C/c3ccccc3O)ccc12 | 3 mm | – | 7 mm | – | 10 mm | 6 mm | inhibition zone (IZ) [3]: inactive; inhibition zone (IZ) [6]: inactive
18 | COC1=CC(=O)C[C@@H](C)[C@]12Oc1c(Cl)c(OC)cc(OC)c1C2=O [GRISEOFULVIN] | – | – | – | – | – | – | zone of inhibition at 50 µg/mL [7]: 17 mm; zone of inhibition at 50 µg/mL [8]: 2 mm
19 | Cc1cc(=O)oc2cc(N3C(=O)CSC3c3ccco3)ccc12 (centres undefined) | – | 13 mm | – | 6 mm | 5 mm | – | inhibition zone (IZ) [4]: inactive
20 | O=C(O)c1cn(C2CC2)c2cc(N3CCNCC3)c(F)cc2c1=O [CIPROFLOXACIN] | – | – | – | – | – | – | zone of inhibition at 50 µg/mL [9]: 18 mm; zone of inhibition at 50 µg/mL [10]: 25 mm; zone of inhibition at 50 µg/mL [11]: 18 mm; zone of inhibition at 50 µg/mL [12]: 30 mm
21 | Cc1cc(=O)oc2cc(N3C(=O)CSC3c3ccccc3)ccc12 (centres undefined) | 12 mm | 2 mm | 19 mm | 14 mm | 13 mm | 8 mm | –
22 | Cc1cc(=O)oc2cc(/N=C/c3cccc([N+](=O)[O-])c3)ccc12 | 15 mm | 9 mm | 20 mm | 10 mm | 4 mm | – | inhibition zone (IZ) [4]: inactive
23 | Cc1cc(=O)oc2cc(N3C(=O)CSC3c3ccc(O)cc3)ccc12 (centres undefined) | 4 mm | – | 9 mm | – | 9 mm | 5 mm | inhibition zone (IZ) [3]: inactive; inhibition zone (IZ) [6]: inactive
24 | COc1ccc(C2SCC(=O)N2c2ccc3c(C)cc(=O)oc3c2)cc1 (centres undefined) | 16 mm | 8 mm | 21 mm | – | 17 mm | 11 mm | inhibition zone (IZ) [6]: inactive
